Converted amounts (≈) assume the structure as drawn.
Columns and labels:
[1] = biological target: T1, Receptor-type tyrosine-protein kinase FLT3 (Homo sapiens, UniProt P36888); assay: Inhibition of recombinant Flt3 by TR-FRET assay
T1 sequence (P36888 whole entry): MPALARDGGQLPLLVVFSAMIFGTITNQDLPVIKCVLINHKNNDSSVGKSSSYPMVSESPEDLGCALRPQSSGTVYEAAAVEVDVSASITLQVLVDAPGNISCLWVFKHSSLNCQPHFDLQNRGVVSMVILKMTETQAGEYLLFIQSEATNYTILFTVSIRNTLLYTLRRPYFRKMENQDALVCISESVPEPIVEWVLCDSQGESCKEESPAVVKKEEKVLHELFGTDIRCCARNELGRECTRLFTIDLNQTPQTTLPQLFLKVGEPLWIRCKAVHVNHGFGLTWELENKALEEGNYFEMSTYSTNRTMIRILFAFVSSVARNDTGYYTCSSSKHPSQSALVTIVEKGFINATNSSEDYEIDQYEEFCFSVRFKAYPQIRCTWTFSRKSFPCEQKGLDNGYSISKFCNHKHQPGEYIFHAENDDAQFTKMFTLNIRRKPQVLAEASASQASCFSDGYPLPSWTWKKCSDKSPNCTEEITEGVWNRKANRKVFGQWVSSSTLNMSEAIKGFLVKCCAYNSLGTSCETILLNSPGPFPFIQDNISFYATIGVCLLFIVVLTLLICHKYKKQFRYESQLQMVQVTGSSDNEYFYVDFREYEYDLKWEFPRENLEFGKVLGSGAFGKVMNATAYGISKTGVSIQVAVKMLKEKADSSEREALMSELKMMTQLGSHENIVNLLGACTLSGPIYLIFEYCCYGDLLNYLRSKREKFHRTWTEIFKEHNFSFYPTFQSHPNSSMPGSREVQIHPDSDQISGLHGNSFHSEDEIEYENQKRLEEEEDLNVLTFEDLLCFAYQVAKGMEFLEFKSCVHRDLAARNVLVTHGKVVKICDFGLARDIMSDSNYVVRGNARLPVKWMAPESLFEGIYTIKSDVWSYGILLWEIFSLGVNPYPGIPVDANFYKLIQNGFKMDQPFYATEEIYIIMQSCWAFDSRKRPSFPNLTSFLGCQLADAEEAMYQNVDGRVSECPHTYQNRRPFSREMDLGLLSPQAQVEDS
How it was run: (§1)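 Recombinant tyrosine kinase incubated with test compound and substrate peptide/ATP for 90 min at 30 °C; enzyme amount, ATP level, substrate and cation vary by kinase. Reaction stopped, then TR-FRET reagent with europium-labelled anti-phospho-substrate antibody added for 5 min at room temperature; substrate phosphorylation read as time-resolved fluorescence.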

MCF7 = assay: Cytotoxicity against human MCF7 cells after 96 hrs by WST8 assay; details: MCF7, 96 h
CWR22R = assay: Cytotoxicity against human 22Rv1 cells after 96 hrs by WST8 assay; details: 22Rv1, 96 h
[2] = biological target: Tyrosine-protein kinase ABL1 (Homo sapiens, UniProt P00519); assay: Inhibition of recombinant Abl by TR-FRET assay; how it was run: as §1
Chain of Tyrosine-protein kinase ABL1 (P00519 whole entry): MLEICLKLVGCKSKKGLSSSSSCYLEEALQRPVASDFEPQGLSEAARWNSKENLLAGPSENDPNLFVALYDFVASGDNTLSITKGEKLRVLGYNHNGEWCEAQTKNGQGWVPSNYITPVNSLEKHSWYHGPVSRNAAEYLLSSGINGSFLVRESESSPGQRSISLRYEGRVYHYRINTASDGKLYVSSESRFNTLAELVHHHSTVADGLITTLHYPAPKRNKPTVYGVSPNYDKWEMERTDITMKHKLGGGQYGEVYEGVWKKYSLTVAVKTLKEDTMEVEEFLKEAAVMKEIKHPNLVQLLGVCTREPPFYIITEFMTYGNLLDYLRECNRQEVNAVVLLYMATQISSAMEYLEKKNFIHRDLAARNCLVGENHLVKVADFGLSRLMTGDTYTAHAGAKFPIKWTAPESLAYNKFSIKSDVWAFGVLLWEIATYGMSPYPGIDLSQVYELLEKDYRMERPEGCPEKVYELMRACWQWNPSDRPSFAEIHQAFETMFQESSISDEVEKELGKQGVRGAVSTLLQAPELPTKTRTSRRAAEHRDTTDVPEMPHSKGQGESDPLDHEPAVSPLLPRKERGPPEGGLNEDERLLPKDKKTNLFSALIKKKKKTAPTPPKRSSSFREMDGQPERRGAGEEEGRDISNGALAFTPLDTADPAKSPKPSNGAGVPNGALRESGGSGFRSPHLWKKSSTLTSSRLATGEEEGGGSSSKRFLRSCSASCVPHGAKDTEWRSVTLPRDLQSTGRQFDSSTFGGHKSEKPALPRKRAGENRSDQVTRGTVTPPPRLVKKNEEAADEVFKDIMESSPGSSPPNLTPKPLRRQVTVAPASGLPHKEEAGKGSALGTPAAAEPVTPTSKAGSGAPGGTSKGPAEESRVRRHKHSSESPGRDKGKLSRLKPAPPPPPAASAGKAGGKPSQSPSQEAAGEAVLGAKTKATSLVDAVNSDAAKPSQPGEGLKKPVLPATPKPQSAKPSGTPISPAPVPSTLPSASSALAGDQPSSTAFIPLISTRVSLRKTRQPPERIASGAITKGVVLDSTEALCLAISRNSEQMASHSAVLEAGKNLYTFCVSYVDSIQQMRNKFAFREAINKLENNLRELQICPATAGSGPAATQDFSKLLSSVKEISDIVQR

[3] = Inhibition of recombinant PDGFR by TR-FRET assay; how it was run: as §1
Insulin receptor = Insulin receptor (Homo sapiens, UniProt P06213); assay: Inhibition of recombinant InsR by TR-FRET assay
Chain of Insulin receptor (P06213 28-758 limits assumed): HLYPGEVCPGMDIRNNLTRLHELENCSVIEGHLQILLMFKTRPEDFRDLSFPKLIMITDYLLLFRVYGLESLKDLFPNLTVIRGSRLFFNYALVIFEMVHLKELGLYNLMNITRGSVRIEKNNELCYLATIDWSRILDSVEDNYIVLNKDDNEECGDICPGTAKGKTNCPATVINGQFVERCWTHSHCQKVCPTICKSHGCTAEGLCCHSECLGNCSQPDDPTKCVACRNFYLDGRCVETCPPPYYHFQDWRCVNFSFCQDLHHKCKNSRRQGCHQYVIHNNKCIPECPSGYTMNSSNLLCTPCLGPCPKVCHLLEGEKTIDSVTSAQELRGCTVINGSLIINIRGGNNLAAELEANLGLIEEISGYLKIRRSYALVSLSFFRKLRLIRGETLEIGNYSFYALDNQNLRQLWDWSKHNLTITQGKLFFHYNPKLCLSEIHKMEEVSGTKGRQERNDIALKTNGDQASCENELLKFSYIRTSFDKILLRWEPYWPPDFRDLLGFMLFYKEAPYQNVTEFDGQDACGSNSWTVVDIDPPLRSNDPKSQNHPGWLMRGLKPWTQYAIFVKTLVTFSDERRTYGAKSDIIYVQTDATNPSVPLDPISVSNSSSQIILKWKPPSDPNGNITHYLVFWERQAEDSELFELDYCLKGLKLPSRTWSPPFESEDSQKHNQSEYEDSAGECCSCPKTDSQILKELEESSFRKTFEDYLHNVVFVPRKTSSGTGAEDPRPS
Chain of Insulin receptor (P06213 763-1382 limits assumed): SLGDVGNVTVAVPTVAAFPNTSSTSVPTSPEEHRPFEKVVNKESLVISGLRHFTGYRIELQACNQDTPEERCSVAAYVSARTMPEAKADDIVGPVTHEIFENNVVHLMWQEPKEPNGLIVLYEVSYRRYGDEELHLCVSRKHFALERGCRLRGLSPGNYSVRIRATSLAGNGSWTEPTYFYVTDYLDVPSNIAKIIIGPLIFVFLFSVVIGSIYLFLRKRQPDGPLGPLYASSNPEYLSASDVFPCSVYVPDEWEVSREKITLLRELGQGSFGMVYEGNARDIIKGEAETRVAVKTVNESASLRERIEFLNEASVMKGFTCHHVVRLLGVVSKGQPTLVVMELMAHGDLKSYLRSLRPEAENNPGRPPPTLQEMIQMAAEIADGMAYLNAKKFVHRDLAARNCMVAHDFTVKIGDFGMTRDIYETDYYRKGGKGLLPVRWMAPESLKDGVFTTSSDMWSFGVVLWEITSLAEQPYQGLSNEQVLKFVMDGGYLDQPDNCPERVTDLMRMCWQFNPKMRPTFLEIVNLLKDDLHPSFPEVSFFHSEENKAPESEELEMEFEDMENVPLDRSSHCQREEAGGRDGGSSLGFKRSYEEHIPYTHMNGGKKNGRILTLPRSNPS

MKN-28 = assay: Cytotoxicity against human MKN28 cells after 96 hrs by WST8 assay; details: MKN-28, 96 h
[4] = biological target: T2, Protein kinase C beta type (Homo sapiens, UniProt P05771); assay: Inhibition of recombinant PKCbeta2 by IMAP assay
T2 sequence (P05771 whole entry): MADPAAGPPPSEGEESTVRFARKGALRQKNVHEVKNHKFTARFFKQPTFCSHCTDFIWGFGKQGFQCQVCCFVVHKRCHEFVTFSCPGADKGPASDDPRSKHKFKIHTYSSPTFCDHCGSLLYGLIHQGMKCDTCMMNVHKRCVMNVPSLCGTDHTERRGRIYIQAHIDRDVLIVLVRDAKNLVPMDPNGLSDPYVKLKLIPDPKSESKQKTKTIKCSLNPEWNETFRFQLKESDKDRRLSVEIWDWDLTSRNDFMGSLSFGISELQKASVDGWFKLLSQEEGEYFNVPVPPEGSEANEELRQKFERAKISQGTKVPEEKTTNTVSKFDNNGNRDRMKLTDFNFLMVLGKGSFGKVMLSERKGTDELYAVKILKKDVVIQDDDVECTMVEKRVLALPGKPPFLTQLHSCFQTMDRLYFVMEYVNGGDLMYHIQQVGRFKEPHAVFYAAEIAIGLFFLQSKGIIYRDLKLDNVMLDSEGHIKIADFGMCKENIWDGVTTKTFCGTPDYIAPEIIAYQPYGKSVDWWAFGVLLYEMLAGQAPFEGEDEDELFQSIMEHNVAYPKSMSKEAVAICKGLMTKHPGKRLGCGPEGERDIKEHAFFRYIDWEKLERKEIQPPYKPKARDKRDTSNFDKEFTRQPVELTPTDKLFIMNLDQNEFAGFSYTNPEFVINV
How it was run: (§2)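 Recombinant enzyme mixed with test compound and substrate peptide/ATP solution, incubated 90 min at 30 °C; enzyme quantity, ATP, substrate and cation set per kinase. IMAP reagent then added for 5 min at room temperature, and peptide phosphorylation quantified by fluorescence polarization.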

[5] = Solubility in fasted state simulated intestinal fluid; assay type: physicochemical
[6] = biological target: Tyrosine-protein kinase Fyn (Homo sapiens, UniProt P06241); assay: Inhibition of recombinant Fyn by TR-FRET assay; how it was run: as §1
HUVEC [7] = assay: Inhibition of VEGF-induced proliferation of HUVEC after 96 hrs by WST8 assay; details: Homo sapiens
[8] = biological target: T2, Protein kinase C beta type; assay: Inhibition of recombinant PKCbeta1 by IMAP assay; how it was run: as §2
A549 = assay: Cytotoxicity against human A549 cells after 96 hrs by WST8 assay; details: A549, 96 h
HCT-116 = assay: Cytotoxicity against human HCT116 cells after 96 hrs by WST8 assay; details: HCT-116, 96 h
[9] = biological target: Macrophage-stimulating protein receptor (Homo sapiens, UniProt Q04912); assay: Inhibition of recombinant RON by TR-FRET assay; how it was run: as §1
[10] = biological target: Fibroblast growth factor receptor 2 (Homo sapiens, UniProt P21802); assay: Inhibition of recombinant FGFR2 by TR-FRET assay; how it was run: as §1
Chain of Fibroblast growth factor receptor 2 (P21802 whole entry): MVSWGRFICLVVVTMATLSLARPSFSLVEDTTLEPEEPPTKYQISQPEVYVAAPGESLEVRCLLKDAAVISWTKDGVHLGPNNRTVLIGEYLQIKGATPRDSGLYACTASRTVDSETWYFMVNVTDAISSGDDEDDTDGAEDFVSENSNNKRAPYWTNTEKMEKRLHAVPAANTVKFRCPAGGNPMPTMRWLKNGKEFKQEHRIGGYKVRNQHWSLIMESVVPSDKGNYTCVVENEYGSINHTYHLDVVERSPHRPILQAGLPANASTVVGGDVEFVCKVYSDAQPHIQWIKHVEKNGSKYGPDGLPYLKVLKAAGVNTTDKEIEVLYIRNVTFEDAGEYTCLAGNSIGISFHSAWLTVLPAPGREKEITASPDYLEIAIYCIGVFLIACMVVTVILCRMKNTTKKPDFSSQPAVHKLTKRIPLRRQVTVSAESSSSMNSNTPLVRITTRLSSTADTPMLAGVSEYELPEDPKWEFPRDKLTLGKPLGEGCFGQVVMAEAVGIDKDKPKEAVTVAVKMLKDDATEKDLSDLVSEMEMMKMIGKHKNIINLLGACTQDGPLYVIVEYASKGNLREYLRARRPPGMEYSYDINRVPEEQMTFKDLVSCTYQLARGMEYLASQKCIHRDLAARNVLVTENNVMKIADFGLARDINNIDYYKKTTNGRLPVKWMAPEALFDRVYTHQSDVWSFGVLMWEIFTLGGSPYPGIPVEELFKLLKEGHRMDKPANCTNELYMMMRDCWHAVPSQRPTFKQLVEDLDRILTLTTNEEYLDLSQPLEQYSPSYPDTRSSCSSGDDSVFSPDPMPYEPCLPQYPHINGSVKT

[11] = biological target: Cyclin-dependent kinase 1 (Homo sapiens, UniProt P06493); assay: Inhibition of recombinant CDK1 by IMAP assay; how it was run: as §2
HUVEC [12] = assay: Inhibition of HGF-induced proliferation of HUVEC after 96 hrs by WST8 assay; details: Homo sapiens
MDA-MB-231 = assay: Cytotoxicity against human MDA-MB-231 cells after 96 hrs by WST8 assay; details: MDA-MB-231, 96 h
[13] = biological target: RAC-alpha serine/threonine-protein kinase (Homo sapiens, UniProt P31749); assay: Inhibition of recombinant AKT1 by IMAP assay; how it was run: as §2
HUVEC [14] = assay: Inhibition of ECGS-induced proliferation of HUVEC after 96 hrs by WST8 assay; details: Homo sapiens
[15] = biological target: Tyrosine-protein kinase Yes (Homo sapiens, UniProt P07947); assay: Inhibition of recombinant YES by TR-FRET assay; how it was run: as §1
ASPC1 = assay: Cytotoxicity against human AsPC1 cells after 96 hrs by WST8 assay; details: ASPC1, 96 h
NCI-N87 = assay: Cytotoxicity against human NCI-N87 cells after 96 hrs by WST8 assay; details: NCI-N87, 96 h
Ephrin type-A receptor 2 = Ephrin type-A receptor 2 (Homo sapiens, UniProt P29317); assay: Inhibition of recombinant EphA2 by TR-FRET assay; how it was run: as §1
Chain of Ephrin type-A receptor 2 (P29317 whole entry): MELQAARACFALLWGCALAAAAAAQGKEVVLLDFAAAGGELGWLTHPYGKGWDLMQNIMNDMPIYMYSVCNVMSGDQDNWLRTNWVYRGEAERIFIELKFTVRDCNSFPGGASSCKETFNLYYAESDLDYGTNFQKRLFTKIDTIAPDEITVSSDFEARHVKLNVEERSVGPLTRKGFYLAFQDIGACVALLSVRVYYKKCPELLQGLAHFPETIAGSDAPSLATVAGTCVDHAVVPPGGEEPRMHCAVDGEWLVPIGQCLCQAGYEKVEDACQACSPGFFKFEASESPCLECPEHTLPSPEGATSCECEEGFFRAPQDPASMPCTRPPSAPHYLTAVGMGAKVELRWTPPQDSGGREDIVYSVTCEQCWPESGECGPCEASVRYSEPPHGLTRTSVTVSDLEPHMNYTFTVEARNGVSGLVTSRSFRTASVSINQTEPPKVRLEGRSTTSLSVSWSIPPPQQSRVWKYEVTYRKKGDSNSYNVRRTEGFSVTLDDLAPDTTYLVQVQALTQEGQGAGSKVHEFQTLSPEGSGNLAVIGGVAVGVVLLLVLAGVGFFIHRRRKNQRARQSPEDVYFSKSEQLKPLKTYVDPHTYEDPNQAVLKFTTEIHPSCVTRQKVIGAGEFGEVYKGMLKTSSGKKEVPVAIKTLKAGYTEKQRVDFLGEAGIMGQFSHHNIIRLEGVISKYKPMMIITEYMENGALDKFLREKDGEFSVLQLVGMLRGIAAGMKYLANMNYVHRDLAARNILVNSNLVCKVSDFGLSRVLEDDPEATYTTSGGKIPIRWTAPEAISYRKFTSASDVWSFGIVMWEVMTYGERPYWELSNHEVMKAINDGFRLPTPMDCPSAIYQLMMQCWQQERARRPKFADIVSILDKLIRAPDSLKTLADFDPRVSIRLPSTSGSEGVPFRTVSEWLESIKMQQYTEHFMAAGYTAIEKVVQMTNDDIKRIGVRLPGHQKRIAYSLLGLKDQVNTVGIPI

WiDr = assay: Cytotoxicity against human WiDr cells after 96 hrs by WST8 assay
CAPAN-1 = assay: Cytotoxicity against human Capan1 cells after 96 hrs by WST8 assay; details: CAPAN-1, 96 h
[16] = biological target: Cyclin-dependent kinase 2 (Homo sapiens, UniProt P24941); assay: Inhibition of recombinant CDK2 by IMAP assay; how it was run: as §2
[17] = biological target: Hepatocyte growth factor receptor (Homo sapiens, UniProt P08581); assay: Inhibition of recombinant c-Met by TR-FRET assay
T47D = assay: Cytotoxicity against human T47D cells after 96 hrs by WST8 assay
Calu-6 = assay: Cytotoxicity against human Calu6 cells after 96 hrs by WST8 assay; details: Calu-6, 96 h
[18] = biological target: Protein kinase C alpha type (Homo sapiens, UniProt P17252); assay: Inhibition of recombinant PKCalpha by IMAP assay; how it was run: as §2
[19] = Inhibition of recombinant PKA by IMAP assay; how it was run: as §2

IC50 [1]: 15 µM
IC50 [2]: > 50 µM
IC50 [3]: > 50 µM
IC50 (Insulin receptor): > 50 µM
IC50 [4]: > 50 µM
solubility [5]: 345 µg/mL (≈ 823 µM)
IC50 [6]: 25 µM
IC50 [8]: > 50 µM
IC50 [9]: 0.23 µM
IC50 [10]: 12 µM
IC50 [11]: > 50 µM
IC50 [13]: > 50 µM
IC50 [15]: > 50 µM
IC50 (Ephrin type-A receptor 2): 5.2 µM
IC50 [16]: > 50 µM
IC50 [17]: 0.0093 µM
IC50 [18]: > 50 µM
IC50 [19]: > 50 µM
Compound: C[C@@H](Oc1ccc2ncc(C3CC3C(N)=O)cc2c1)c1c(Cl)ccc(F)c1Cl (stereo partly drawn)
IC50 (MCF7): > 1 µM
IC50 (CWR22R): > 1 µM
IC50 (MKN-28): > 1 µM
IC50 (HUVEC [7]): 6.7 µM
IC50 (A549): > 1 µM
IC50 (HCT-116): > 1 µM
IC50 (HUVEC [12]): 0.3 µM
IC50 (MDA-MB-231): > 1 µM
IC50 (HUVEC [14]): 9.9 µM
IC50 (ASPC1): > 1 µM
IC50 (NCI-N87): > 1 µM
IC50 (WiDr): > 1 µM
IC50 (CAPAN-1): > 1 µM
IC50 (T47D): > 1 µM
IC50 (Calu-6): > 1 µM

From ChEMBL document CHEMBL1156877, “Discovery of 6-benzyloxyquinolines as c-Met selective kinase inhibitors” (Bioorg Med Chem Lett, 2010)
